According to publication PMC12518644 (Scientific Reports, 2025):

Test system: MDA-MB-231 BC cell line
Assay: MTT cytotoxicity assay on MDA-MB-231 breast cancer cells
Assay type: cell-based
Details: Homo sapiens, MDA-MB-231, 48 h, read-out: IC50 Values, MDA-MB-231, MTT, 48 h
Procedure, shortened: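 Cells grown in DMEM with 10% FBS and 1% antibiotics (100 U/ml penicillin), seeded at 1.0 × 10^4 cells/well, and incubated 24 h at 37 °C under 5% CO2. Medium then replaced with test compound at 6.5, 12.5, 25 or 50 µM for 48 h. MTT (5 mg/mL solution) added for 4 h, formazan dissolved in DMSO, and absorbance read at 570 nm. IC50 derived from dose-response.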

Cc1ccc(S(=O)(=O)n2cc(/C=N/NC(=O)c3cccc4ccccc34)c3ccccc32)cc1 [Compound 5p, (E )-N’ -[(1-Tosyl-1 H -indol-3-yl)methylene]−1-naphthohydrazide]
IC50: 18.1 ± 0.2 µM
